# Screening data as filed in PubChem BioAssay.
# STAT1 blocker: STAT1 signaling inhibitors, primary screen, cell-based, HTS, luciferase reporter. NIH 3T3 STAT1-luciferase reporter, IFN-gamma, luminescence. inhibition, % at 5.5 µM. 200,000 compounds, 0.35% hits. AID 920, 2007;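 active means inhibition above a set limit, the mean inhibition across all tested compounds plus 3 SD, cut at about 34% in these data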
# STAT1 act: STAT1 signaling activators, primary screen, cell-based, HTS, luciferase reporter | NIH 3T3 STAT1-luciferase reporter, IFN-gamma, luminescence; 100% = IFN-gamma alone, no compound | activation (% of control), % at 5.5 µM | 200,000 compounds, 2.6% hits | AID 932, 2007;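 active means activation above the screen-wide mean activation plus 3 SD, cut at about 130% in these data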
# APP 5'UTR act: activators of APP 5'UTR luciferase reporter, primary screen, SH-SY5Y cells | activation, % at 2 µM | SH-SY5Y APP 5'UTR luciferase reporter, luminescence; zero percent = DMSO vehicle wells | 190,000 compounds, 1% hits | AID 1276, 2008;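 active means activation above a set limit, based on mean plus 3 SD of controls, cut at about 140% in these data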
# STAT3 inh: IL-6 driven STAT3 reporter inhibitors, primary screen, U3A cells, luciferase, luminescence, MLSCN library. IL-6 STAT3-luciferase reporter; host cell line lacks STAT1. inhibition, % at 5.5 µM. 190,000 compounds, 0.89% hits;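 active means inhibition above the mean inhibition across all screened compounds plus 3 SD, cut at about 44% in these data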
# STAT3 activator: IL-6 driven STAT3 reporter potentiators, primary screen, U3A cells, luciferase, luminescence, MLSCN library. IL-6 STAT3-luciferase reporter; 100% = signal with IL-6 EC80 alone. activation (% of control), % at 5.6 µM. 190,000 compounds, 0.91% hits. AID 871, 2007;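 active means activation above the screen-wide mean of compound activation plus 3 SD, cut at about 130% in these data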
#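 Material: human U3A cells carrying STAT3-luciferase construct. Measured by: reporter luminescence signal. Timing: compound 1 h, then IL-6 6 h at 37 °C.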
# NF-kB expr up: activators of NF-kB expression in neurons, primary screen, cell-based, HTS | fold change at 12.5 µM | human neuronal cells, NF-kB reporter expression; hits give high values | AID 1239, 2008 | 190,000 compounds, 1.6% hits; in the data active means fold change above about 3.3
# A number is an active result; n = inactive; x = no result shown. Shown are actives, neighbours in structure and some others; about 5.1% of the full set was active somewhere.
SMILES,STAT1 blocker,STAT1 act,APP 5'UTR act,STAT3 inh,STAT3 activator,NF-kB expr up
O=C(/C=C/c1ccccc1)N1CCC(c2ccccc2)C1 (stereo unspecified),n,137,141,n,n,4.4
CCOC(=O)C1CCCN(C(=S)NC2CCCC2)C1 (stereo unspecified),n,n,n,n,n,n
O=C(Nc1ccc2c(c1)CCC2)c1cnc(Cl)c(Cl)c1,n,135,149,n,n,3.8
CC(C)Cc1cc(C(=O)NCc2cccs2)no1,n,134,n,n,n,n
c1coc(-c2nnc(NC3=NCCC3)o2)c1,n,129.4,n,n,n,n
CSCCC(NC(=O)OC(C)(C)C)C(=O)Oc1ccc2c(=O)c(-c3ccc4c(c3)OCCO4)coc2c1 (stereo unspecified),n,129.1,172.6,n,n,n
CSc1nc2ccc(S(=O)(=O)N3CCOCC3)cc2s1,n,n,n,n,135,n
COc1cc(/C=N\n2nnnc2N)ccc1OCc1ccc(F)cc1,n,n,n,n,n,n
Cc1cc2[nH]c3c(c[n+](C)c4ccccc34)c2cc1C,n,221,n,n,151,n
O=C1c2ccccc2C(=O)N1CCOc1ccccc1,n,135.2,n,n,138.1,x
c1ccc(C2CCC(N3CCNCC3)CC2)cc1 (stereo unspecified),n,n,n,n,n,n
CN(C)C(=O)CSc1cnc2ccccc2n1,n,n,n,n,n,n
CCOc1ccc(Br)cc1CNCCN1CCOCC1,n,n,n,n,n,n
CCOC(=O)c1cc2ccc3ccccc3c2s1,n,151,n,n,203,n
N#C/C(=N\Nc1ccccc1)C(=N)N1CCCCC1,n,129,n,n,n,4.5
CCc1cc[n+](-c2nc3ccccc3nc2C(=C=[N-])C#N)cc1,n,n,n,n,n,5
NS(=O)(=O)c1ccc(NC(=O)/C=C/c2cn(-c3ccccc3)nc2-c2cccc(Cl)c2)cc1,n,n,n,n,n,n
CCOc1ccc(-c2nc3ccccc3c(=O)o2)cc1,n,n,n,n,n,6.3
CCCCCCC(=O)NNC(=O)c1c(O)c2ccccc2n(CCC)c1=O,n,n,n,n,n,n
Cc1ccc2nc(CSc3nc(C)cc(C)c3C#N)[nH]c2c1,n,n,205,n,n,n
Brc1ccc(-c2csc(/N=C/N3CCOCC3)n2)cc1,n,136,n,n,n,n
COc1cc(SC)ccc1C(=O)NCCOc1ccc(F)cc1,n,135,n,n,n,n
Cc1ccnc2nc(C(=O)Nc3ccc4c(c3)OCO4)nn12,n,n,n,n,n,4
COC(=O)C1=C(C)NC(C)=C(C(=O)OC)C1c1ccc(N(C)C)cc1,n,n,n,n,n,3.7
CC1CC(C)(C)NC(=S)N1CCCC(=O)N1CCN(c2ccc(F)cc2)CC1 (stereo unspecified),n,n,n,n,n,n
SMILES,STAT1 blocker,STAT1 act,APP 5'UTR act,STAT3 inh,STAT3 activator,NF-kB expr up
Cc1ccccc1C(=O)Nc1ccc2c(c1)OCO2,n,n,177,n,n,4.8
COc1ccc(C(=O)NCC(=O)N/N=C/c2cccc(OC(=O)c3ccco3)c2)cc1OC,n,n,n,n,n,n
Cc1cc(C(=O)Nc2nc(C)c(C(=O)N(C)C)s2)ccc1[N+](=O)[O-],n,150.2,n,n,n,n
COc1ccccc1C(=O)NNC(=O)c1nn(Cc2ccccc2)c(=O)c2ccccc12,n,n,n,n,135,n
O=[N+]([O-])c1cc(-c2nc3nc4ccccc4nc3n2CCc2ccccc2)cc([N+](=O)[O-])c1,n,n,n,n,n,n
CCOC(=O)C1ON2CCCCC2C1(O)C(F)(F)F (stereo unspecified),n,n,n,n,n,n
Cc1cccc(-c2noc(-c3ccc4c(c3)OCO4)n2)c1,n,n,186,69,n,x
CCn1nc(C)c(C2C(C#N)=C(N)OC3=C2C(=O)CC(C)(C)C3)c1C (stereo unspecified),n,n,n,n,n,n
CC(C(=O)Nc1cccnc1)n1cc([N+](=O)[O-])cn1 (stereo unspecified),n,n,n,n,n,n
CCN(CC(=O)Nc1ccc(Cl)c(C(F)(F)F)c1)CC(=O)NC1CCS(=O)(=O)C1 (stereo unspecified),n,n,n,n,n,n
O=c1[nH]c(Cc2ccccc2)nc2c1oc1ccccc12,n,n,n,n,n,n
Clc1cc(Cl)c(OCc2nc(-c3ccccn3)no2)cc1Cl,n,132.4,n,n,n,5.23
CNC(=O)COC(=O)/C=C/c1c(C)nn(-c2ccccc2)c1C,n,n,n,n,n,n
CCOC(=O)Nc1ccc2c(c1)OCO2,n,n,n,n,n,n
O=C(Nc1ccccc1)N1CCN(c2nc3ccccc3s2)CC1,n,n,n,n,n,n
CCOc1ccc2nc(N3CCC(C(=O)Nc4nnc(CC)s4)CC3)sc2c1,n,134,n,n,n,n
CCO[C@H]1OC(C(=O)NCc2ccccc2)=C[C@@H](c2cn(C(C)=O)c3ccccc23)[C@@H]1CCCO,n,n,n,x,x,n
N=c1c2c(n(Cc3ccc(F)cc3)c3c1CCC3)CCCC2,n,n,n,n,n,n
CN(C)c1ccc(Nc2nc(-c3cccnc3)cs2)cc1,n,147.1,187.8,n,n,4.35
CC1SC(c2ccc(F)cc2)NC1=O (stereo unspecified),n,n,n,n,n,n
COc1ccc(CC(=O)OCC(=O)Nc2ccc(Br)cc2)cc1,n,n,n,n,n,n
OCC1CCCCN1C(=S)Nc1cccc(Cl)c1 (stereo unspecified),n,130.3,n,n,n,n
O=C(Nc1ccc(F)cc1F)c1noc2c1CCC2,n,n,n,n,n,n
COc1cc(/C=N/n2c(C)n[nH]c2=S)ccc1OCc1ccc(F)cc1,n,129,n,n,n,n
Cc1cc(S(=O)(=O)Nc2c(C(=O)O)[nH]c3ccccc23)ccc1F,n,n,n,n,135,n
SMILES,STAT1 blocker,STAT1 act,APP 5'UTR act,STAT3 inh,STAT3 activator,NF-kB expr up
CCOC(=O)c1ccc(NC(=O)c2cn(-c3ccccc3)nc2-c2ccncc2)cc1,n,n,n,n,n,n
COc1ccc(N2C(=S)NC3N2C(=S)NC3(C)c2ccccc2)cc1 (stereo unspecified),n,n,n,n,n,6.7
Clc1ccc(-c2cc3ccccc3[nH]2)cc1,n,130.9,n,n,n,n
CCc1c(C)nc(SCC(=O)c2cccs2)c(C#N)c1C,n,136,n,n,149,n
CC1(c2ccccc2)NC(=S)N2C1NC(=S)N2c1ccccc1 (stereo unspecified),n,n,n,n,n,n
NNc1ccc2c(C(F)(F)F)cc(C(F)(F)F)nc2n1,n,n,n,n,n,n
Cc1ccc(C(=O)c2sc3nc4c(cc3c2N)CCC4)cc1,n,n,192,n,n,n
